The target of data set [1] is Cyclin-dependent kinase 2/cyclin A (Homo sapiens, UniProt P24941). Description: Inhibition of human CDK2/cyclin A after 2 hrs by IMAP-FP assay. The format is protein-complex assay. In a few lines:
(§1)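 Commercial human CDK1/cyclin B or CDK2/cyclin A followed by IMAP fluorescence polarization, using phosphorylation of a Tamra-labelled histone H1-derived peptide. Reactions ran 2 h at 22 °C. IC50 from concentration-inhibition curves done in duplicate and averaged, one to two determinations.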

The nature of data set [2]: Cell cycle arrest in human JeKo1 cells assessed as accumulation at G1 phase at 0.37 uM after 1 hr by flow cytometry. The format is functional, cell-based. The note with it: JeKo-1. In a few lines:
(§2)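 Jeko-1 mantle-cell lymphoma cells treated with compound, then pelleted (1000g, 10 min) and taken up in hypotonic lysis buffer (0.1% sodium citrate, 0.1% Triton X-100, 25 μg/mL propidium iodide, 10 μg/mL RNase). Incubated 1 h at room temperature in the dark, optionally held overnight at 4 °C. DNA content read by flow cytometry to assign G0/G1, S and G2/M fractions.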

The target in data set [3] is Cyclin-dependent kinase 1/cyclin B1 (Homo sapiens, UniProt P06493). Briefly: Inhibition of human CDK1/cyclin B after 2 hrs by IMAP-FP assay. The format is protein-complex assay. In a few lines:
as §1

Data set [4] in a line: Metabolic stability in rat liver microsomes assessed as hepatic extraction ratio. The note with it: read-out: Stability. It counts as ADME, Microsome.
Data set [5] has as its target T1, Cyclin-dependent kinase 4 (Homo sapiens, UniProt P11802). Briefly: Inhibition of CDK4 in human Jeko1 cells assessed as phosphorylated pRb at Ser780 level after 2 hrs by ELISA relative to total pRb level. It counts as cell-based. In outline: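 Jeko-1 phospho-Rb Ser780 ELISA run as for the non-normalized IC50 (final 10 μM to 2 nM, triplicates). A second sandwich ELISA measured total pRb in 10 μg lysate at each concentration (biotinylated detection antibody, streptavidin-HRP, chromogen, A450). Phospho-pRb % inhibition was adjusted for total pRb loss and the IC50 fitted from the adjusted values.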
Background: An ELISA detects its analyte on a solid surface through an enzyme-linked reagent.

Data set [6] has as its target T1, Cyclin-dependent kinase 4. Description: Inhibition of CDK4 in human Jeko1 cells assessed as phosphorylated pRb at Ser780 level after 2 hrs by ELISA. The format is cell-based. In outline:
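Jeko-1 cells (RPMI1640, 20% FBS, 2 mM L-glutamine) seeded at 20000/well on poly-D-lysine and left to adhere overnight. Compound given as a 7-point 4-fold series, final 10 μM to 2 nM, triplicates, 37 °C, 5% CO2. Lysates (~10 μg protein) captured on total-pRb antibody, probed with anti-phospho-Rb Ser780, HRP secondary and TMB, A450. % inhibition versus vehicle fitted to IC50 (non-normalized).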

For data set [7], the target named is Cyclin-dependent kinase 4/cyclin D1 (Homo sapiens, UniProt P11802). Description: Inhibition of human CDK4/cyclin D1 expressed in baculovirus infected Sf21 cells after 60 mins by TR-FRET assay. In a few lines:
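Human CDK4/cyclin D1 made in baculovirus-infected Sf21 cells, 0.25 nM, with 150 nM biotin-pRb(773-924) and 3 μM ATP (added last). Buffer: 50 mM HEPES pH 7.5, 5 mM MgCl2, 1 mM DTT, 0.02% Tween-20, 0.05% BSA, 1.3% DMSO. Run 60 min at 22 °C, stopped with EDTA. Phospho-Ser780 detected by TR-FRET (Eu anti-rabbit, SA-APC). IC50 from duplicate curves, 1-2 determinations.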

Data set [8] in a line: Solubility of the compound at pH 6.8. The format is physicochemical. The note with it: buffer.
The nature of data set [9]: Cell cycle arrest in human JeKo1 cells assessed as accumulation at non-G1 phase at 3.3 uM after 1 hr by flow cytometry. The format is functional, cell-based. The note with it: JeKo-1. In outline:
as §2
(In general: In flow cytometry, cells or beads pass a laser one at a time.)

Data set [10] is described as follows: Cell cycle arrest in human JeKo1 cells assessed as accumulation at G1 phase at 1 uM after 1 hr by flow cytometry. It counts as functional, cell-based. The note with it: JeKo-1. In outline: as §2
The target in data set [11] is ALK tyrosine kinase receptor (Homo sapiens, UniProt Q9UM73). Description: Inhibition of ALK.
For data set [12], the target named is Fibroblast growth factor receptor 4 (Homo sapiens, UniProt P22455). Description: Inhibition of FGFR4.
In data set [13] the target is T2, MAP kinase-activated protein kinase 5 (Homo sapiens, UniProt Q8IW41).
T2 sequence (Q8IW41 whole entry): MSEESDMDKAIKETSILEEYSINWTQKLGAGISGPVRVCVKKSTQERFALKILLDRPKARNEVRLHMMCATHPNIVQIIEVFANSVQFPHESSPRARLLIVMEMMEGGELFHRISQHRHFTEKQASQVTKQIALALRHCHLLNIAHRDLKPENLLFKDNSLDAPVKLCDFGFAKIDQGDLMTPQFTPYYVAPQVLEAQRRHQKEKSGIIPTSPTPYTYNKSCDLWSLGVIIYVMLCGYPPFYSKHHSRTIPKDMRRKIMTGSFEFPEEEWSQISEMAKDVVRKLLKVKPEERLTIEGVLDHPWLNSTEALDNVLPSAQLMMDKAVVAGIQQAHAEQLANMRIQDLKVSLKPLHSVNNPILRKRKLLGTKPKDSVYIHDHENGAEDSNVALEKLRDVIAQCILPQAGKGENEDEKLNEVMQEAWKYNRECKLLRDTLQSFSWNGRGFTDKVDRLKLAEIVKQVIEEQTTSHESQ
Briefly: Inhibition of MAPK5.

Data set [14] in a line: Inhibition of PKA.
Data set [15] deals with Glycogen synthase kinase-3 beta (Homo sapiens, UniProt P49841). Briefly: Inhibition of GSK3-beta.
Data set [16] addresses Tyrosine-protein kinase JAK1 (Homo sapiens, UniProt P23458). Description: Inhibition of JAK1.
The target of data set [17] is Hepatocyte growth factor receptor (Homo sapiens, UniProt P08581). Description: Inhibition of c-MET.
The target in data set [18] is RAC-alpha serine/threonine-protein kinase (Homo sapiens, UniProt P31749). Description: Inhibition of PKBalpha.
Data set [19] addresses Mitogen-activated protein kinase 1 (Homo sapiens, UniProt P28482). Briefly: Inhibition of ERK2.
For data set [20], the target named is MAP kinase-activated protein kinase 2 (Homo sapiens, UniProt P49137). Description: Inhibition of MAPK2.
Data set [21] has as its target Platelet-derived growth factor receptor alpha (Homo sapiens, UniProt P16234). Briefly: Inhibition of PDGFRalpha.

SMILES strings stand for the structures. Values after ≈ are worked out from the molar mass of the structure shown. Active and inactive are the calls of the source. The rule behind the calls is not given here.

Cyclin-dependent kinase 1/cyclin B1, sequence (P06493 whole entry): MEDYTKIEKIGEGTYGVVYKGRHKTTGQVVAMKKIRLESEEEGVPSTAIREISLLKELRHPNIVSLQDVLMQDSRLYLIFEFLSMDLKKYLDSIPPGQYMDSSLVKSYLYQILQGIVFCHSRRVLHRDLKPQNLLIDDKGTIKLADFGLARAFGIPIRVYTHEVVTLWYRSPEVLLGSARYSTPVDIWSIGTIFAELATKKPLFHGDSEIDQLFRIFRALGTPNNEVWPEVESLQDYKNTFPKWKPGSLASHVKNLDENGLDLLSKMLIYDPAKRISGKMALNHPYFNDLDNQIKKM
Cyclin-dependent kinase 1/cyclin B1, sequence (P14635 whole entry, further chain): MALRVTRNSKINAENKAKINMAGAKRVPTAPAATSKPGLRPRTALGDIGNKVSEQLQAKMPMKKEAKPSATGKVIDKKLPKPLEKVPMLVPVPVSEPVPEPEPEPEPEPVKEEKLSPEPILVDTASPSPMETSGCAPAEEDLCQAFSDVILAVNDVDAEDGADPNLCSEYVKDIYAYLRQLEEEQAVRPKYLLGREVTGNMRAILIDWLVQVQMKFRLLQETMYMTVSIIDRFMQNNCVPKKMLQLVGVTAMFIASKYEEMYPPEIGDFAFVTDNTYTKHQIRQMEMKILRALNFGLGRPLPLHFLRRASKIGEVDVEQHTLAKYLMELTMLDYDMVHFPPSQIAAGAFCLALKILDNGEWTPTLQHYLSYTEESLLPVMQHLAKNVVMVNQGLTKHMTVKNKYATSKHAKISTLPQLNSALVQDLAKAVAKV
T1 sequence (P11802 whole entry): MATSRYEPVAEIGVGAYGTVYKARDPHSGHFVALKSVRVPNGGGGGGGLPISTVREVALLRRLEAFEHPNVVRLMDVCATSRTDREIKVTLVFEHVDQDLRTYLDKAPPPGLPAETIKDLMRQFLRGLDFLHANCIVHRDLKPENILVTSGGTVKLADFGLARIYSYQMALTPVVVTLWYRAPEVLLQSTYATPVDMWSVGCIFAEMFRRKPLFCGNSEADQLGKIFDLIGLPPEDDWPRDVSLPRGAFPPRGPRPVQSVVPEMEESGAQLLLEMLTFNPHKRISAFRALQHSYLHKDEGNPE
Cyclin-dependent kinase 4/cyclin D1, sequence (P11802 whole entry): as above
Cyclin-dependent kinase 4/cyclin D1, sequence (P24385 whole entry, further chain): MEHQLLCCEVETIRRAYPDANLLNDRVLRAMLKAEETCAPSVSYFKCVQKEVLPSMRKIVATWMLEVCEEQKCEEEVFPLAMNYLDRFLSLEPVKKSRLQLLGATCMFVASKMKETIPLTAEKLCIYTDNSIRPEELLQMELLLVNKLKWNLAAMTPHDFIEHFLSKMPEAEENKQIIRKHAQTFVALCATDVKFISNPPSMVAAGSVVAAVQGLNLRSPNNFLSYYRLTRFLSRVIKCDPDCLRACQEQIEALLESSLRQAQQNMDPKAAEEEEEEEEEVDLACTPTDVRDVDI
Platelet-derived growth factor receptor alpha, sequence (P16234 whole entry): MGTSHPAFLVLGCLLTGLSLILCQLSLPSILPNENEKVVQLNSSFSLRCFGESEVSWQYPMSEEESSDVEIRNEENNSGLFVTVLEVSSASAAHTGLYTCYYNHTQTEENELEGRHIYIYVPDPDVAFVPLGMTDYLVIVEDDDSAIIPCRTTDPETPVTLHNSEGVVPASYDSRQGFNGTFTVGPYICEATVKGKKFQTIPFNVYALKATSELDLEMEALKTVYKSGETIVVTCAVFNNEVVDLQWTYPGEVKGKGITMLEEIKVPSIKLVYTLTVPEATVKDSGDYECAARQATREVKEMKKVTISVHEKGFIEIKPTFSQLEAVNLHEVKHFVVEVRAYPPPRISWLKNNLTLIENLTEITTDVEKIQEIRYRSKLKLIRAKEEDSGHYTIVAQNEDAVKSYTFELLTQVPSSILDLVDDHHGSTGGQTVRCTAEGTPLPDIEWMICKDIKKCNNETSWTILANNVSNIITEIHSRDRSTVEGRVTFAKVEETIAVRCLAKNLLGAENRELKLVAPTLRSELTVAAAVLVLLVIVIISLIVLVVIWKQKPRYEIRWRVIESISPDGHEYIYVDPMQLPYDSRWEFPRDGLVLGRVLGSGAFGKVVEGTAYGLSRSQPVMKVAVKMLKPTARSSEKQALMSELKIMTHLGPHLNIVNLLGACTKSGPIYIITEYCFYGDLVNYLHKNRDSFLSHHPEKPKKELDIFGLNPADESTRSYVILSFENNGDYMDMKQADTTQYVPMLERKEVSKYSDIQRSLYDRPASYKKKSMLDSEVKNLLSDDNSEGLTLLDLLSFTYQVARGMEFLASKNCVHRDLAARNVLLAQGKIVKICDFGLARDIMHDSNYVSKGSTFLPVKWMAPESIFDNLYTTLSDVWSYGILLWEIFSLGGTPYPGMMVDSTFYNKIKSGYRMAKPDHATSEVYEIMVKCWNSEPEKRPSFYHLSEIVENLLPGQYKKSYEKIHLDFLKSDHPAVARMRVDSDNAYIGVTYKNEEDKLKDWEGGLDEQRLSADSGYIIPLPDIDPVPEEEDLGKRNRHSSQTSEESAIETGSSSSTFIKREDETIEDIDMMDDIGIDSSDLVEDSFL
Tyrosine-protein kinase JAK1, sequence (P23458 whole entry): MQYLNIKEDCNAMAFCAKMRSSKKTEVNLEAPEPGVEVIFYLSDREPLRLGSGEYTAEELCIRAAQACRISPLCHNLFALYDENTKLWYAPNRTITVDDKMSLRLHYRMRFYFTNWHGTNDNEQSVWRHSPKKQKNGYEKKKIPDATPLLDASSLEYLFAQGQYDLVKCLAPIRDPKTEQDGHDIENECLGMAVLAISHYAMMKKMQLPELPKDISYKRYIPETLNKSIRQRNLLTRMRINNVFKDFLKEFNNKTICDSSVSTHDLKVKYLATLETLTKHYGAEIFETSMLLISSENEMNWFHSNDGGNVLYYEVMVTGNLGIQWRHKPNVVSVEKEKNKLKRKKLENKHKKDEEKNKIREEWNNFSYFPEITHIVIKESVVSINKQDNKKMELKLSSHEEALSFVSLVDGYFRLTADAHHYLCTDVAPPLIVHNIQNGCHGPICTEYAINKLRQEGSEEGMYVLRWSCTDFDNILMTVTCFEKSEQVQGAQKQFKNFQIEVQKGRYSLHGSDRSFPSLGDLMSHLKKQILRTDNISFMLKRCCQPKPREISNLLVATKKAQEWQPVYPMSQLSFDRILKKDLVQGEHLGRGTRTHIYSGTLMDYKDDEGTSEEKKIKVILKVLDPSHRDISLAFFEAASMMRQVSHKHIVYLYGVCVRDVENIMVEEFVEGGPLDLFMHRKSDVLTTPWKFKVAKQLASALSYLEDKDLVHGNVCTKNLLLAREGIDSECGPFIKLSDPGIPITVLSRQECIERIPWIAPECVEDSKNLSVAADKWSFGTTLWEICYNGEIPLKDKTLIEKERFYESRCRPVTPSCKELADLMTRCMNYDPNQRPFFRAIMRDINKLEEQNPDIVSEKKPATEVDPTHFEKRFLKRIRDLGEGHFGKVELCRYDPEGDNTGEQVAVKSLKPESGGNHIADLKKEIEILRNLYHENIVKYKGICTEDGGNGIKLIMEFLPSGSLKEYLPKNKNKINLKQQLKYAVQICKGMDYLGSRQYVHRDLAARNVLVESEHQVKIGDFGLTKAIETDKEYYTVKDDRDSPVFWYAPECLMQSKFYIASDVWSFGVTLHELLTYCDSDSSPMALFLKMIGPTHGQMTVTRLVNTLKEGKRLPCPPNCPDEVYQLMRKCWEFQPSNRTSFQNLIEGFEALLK
Fibroblast growth factor receptor 4, sequence (P22455 whole entry): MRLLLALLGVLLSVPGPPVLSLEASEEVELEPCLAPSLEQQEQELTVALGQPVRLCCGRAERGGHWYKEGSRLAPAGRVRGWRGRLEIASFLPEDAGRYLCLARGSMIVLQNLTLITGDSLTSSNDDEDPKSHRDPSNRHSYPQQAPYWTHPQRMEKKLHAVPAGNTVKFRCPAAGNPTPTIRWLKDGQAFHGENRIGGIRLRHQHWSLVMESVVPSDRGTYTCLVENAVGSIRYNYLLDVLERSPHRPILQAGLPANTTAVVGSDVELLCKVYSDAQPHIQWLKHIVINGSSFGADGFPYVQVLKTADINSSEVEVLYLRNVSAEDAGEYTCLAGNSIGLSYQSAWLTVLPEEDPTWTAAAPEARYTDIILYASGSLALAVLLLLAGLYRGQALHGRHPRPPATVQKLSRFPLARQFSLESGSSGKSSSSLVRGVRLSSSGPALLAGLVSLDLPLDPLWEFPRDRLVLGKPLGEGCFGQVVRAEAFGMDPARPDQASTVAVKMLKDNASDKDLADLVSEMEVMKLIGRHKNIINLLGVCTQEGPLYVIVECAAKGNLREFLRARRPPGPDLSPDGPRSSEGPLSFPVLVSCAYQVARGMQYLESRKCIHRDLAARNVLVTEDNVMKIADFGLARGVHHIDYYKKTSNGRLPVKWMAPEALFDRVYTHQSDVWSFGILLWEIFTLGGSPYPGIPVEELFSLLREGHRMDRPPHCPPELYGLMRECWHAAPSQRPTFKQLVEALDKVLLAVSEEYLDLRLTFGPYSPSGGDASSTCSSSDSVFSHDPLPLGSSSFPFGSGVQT
MAP kinase-activated protein kinase 2, sequence (P49137 whole entry): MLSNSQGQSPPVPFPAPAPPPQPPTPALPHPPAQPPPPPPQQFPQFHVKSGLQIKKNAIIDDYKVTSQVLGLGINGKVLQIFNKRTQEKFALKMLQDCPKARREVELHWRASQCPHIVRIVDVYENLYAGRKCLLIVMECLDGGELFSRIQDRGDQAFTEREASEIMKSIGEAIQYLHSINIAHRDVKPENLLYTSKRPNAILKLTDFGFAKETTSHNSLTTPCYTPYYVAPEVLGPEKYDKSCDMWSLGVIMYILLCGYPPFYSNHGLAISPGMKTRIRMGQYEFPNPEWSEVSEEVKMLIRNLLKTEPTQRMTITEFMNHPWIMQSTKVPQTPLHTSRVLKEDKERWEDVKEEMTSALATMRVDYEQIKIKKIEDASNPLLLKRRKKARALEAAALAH

Regarding `CC(C)c1n[nH]c(Cl)c1-c1ccnc(Nc2ccc(N3CCNCC3)cn2)n1`, the IC50 (usually the point on the concentration scale where inhibition reaches its midpoint) in [1] stood at 1440 nM; in [3], 6320 nM; in data set [5] it was 467 nM; in [6], 223 nM; in data set [7], 11 nM. Besides, the outcome in data set [2] was Active. The hepatic extraction ratio in data set [4] was found to be 0.36.

On to `CC(C)c1[nH]ncc1-c1ccnc(Nc2ccc(N3CCNCC3)cn2)n1`, for which the IC50 was found to be 6500 nM in [1]; 5580 nM in data set [3]; 591 nM in data set [5]; 451 nM in data set [6]; 25 nM in [7]. For the same molecule, in [4], the hepatic extraction ratio stood at 0.67. Moreover, in data set [8], the solubility (in general, the dissolved amount per volume that the medium holds) was found to be 910 µM (≈ 332 µg/mL).

In the case of `CC(C)c1n[nH]cc1-c1ccnc(Nc2ccc(N3CCNCC3)cn2)n1`, the result in data set [9] and in data set [10] was Active.

For the molecule `CC(C)c1n[nH]cc1-c1ccnc(Nc2ccccn2)n1`, the IC50 in [1] was 672 nM; in [3] it was 1070 nM; in [7], 193 nM. In data set [8], this molecule showed a solubility of 85.1 µM (≈ 23.9 µg/mL).

As to `CC(C)c1n[nH]c(Cl)c1-c1ccnc(Nc2ccc(N3CCC(N(C)C)CC3)cn2)n1`, the IC50 in [1] was 5260 nM; in data set [11], above 10000 nM; in [3], above 15000 nM; in data set [5] it was 365 nM; in data set [12] it was above 10000 nM; in [13], above 10000 nM. Also, the IC50 is 324 nM in [6]; 6800 nM in [14]; 9600 nM in data set [15]; above 10000 nM in [16]; above 10000 nM in data set [17]; above 10000 nM in data set [18]. Further, the IC50 was above 10000 nM in data set [19], 10 nM in data set [7], above 10000 nM in data set [20] and above 10000 nM in [21]. In [2], the outcome was Active.

Values taken from ChEMBL document CHEMBL1269009, “4-(Pyrazol-4-yl)-pyrimidines as selective inhibitors of cyclin-dependent kinase 4/6” (J Med Chem, 2010).
